PfHsp90 yeast 2 – inhibits growth of yeast expressing Plasmodium falciparum Hsp90; S. cerevisiae expressing PfHsp90, BacTiter-Glo ATP, 48 h; yeast lacking PDR1 and PDR3 efflux regulators; inhibition, % at 9.4 µM; AID 504621; hit rate 0.32% among 310,000;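 active = every replicate shows inhibition above about 80%, whatever the replicate mean, limit read from the data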;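 note: 0% = DMSO neutral controls and 100% = 20 µM radicicol positive controls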
S100A4 MyoIIA – blocks human S100A4 binding to myosin IIA peptide | P26447 | S100A4/TAMRA-MyoIIA peptide fluorescence polarization | inhibition, % at 10.7 µM | hit rate 0.14% among 360,000;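 active = mean inhibition of at least 70% across replicates, with every replicate also reaching that level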
Target sequence (P26447 whole entry, looked up): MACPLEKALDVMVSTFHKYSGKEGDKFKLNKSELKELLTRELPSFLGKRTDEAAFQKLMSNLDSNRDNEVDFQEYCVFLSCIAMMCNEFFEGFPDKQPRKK
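Test system: S100A4 monomer protein; Medium: HEPES pH 7.2 with CaCl2, KCl, NaCl, DTT, Triton; Probe or stimulus: TAMRA-labelled myosin IIA heavy-chain peptide probe, 5 nM; Doses: one dose per compound; Times: polarization read 5 min after assay mix addition, stable 5–60 min; Benchmarks: neutral control DMSO, positive control TFP.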
rRNA inh HTS – inhibits bacterial ribosomal RNA function over humanized ribosomes. E. coli WT GFP vs humanized-ribosome RFP mutants, fluorescence, 24 h; hits give low values; DMSO median 0, no signal -100. GFP signal change (wild-type ribosome), % (test concentration not listed). hit rate 1.6% among 350,000;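 active = significant combined selectivity score with lowered wild-type GFP, culture density cut under 30%, mutant RFP and density less affected; inactive = any of these conditions unmet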
DENV2 CPE rescue – DENV2-induced cell death inhibition | DENV2-infected cells, cytopathic effect rescue, plate reader | hit rate 1.7% among 350,000 | CPE inhibition, % at 9.99 µM; in the data active = CPE inhibition above about 20%, passing the limit was not always enough; tested in BHK-21 cells;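 note: 0% = median of neutral control wells and 100% = median of positive control wells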
AF4-AF9 inh – blocks AF4 peptide binding to human AF9. inhibition, % at 10 µM. AlphaScreen, biotin-AF4 peptide binding to FLAG-AF9. hit rate 0.47% among 350,000. P42568;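 active = every replicate reaching a set inhibition limit, whatever the replicate mean, cut at about 25% in these data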;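 note: 0% = plate neutral control median and 100% = total signal loss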
Cneo AK release – causes C. neoformans cell lysis. lysis activity, % at 15 µM. adenylate kinase release luminescence, 4 h; normalised: neutral wells 0, clomiphene wells 100. hit rate 0.2% among 360,000. AID 651654;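 active = mean lysis activity across replicates of at least 80%, whatever share of replicates individually reach that level; inactive = mean lysis activity below 80%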
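Assay system: C. neoformans cells. Amount: yeast cell density of 5 × 10^6 cells/mL. Technique: AK luminescence. Buffer or medium: YPD. Times: static 4 h at 37 °C with compound, 1 h detection. Dosing: single-point compound dose. Read-out: lysis from increased AK signal.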
* hit, by the source's call; ? = inconclusive; nt = no result shown; + = active, no number; ! = not confirmed by another sample. The list is not random: actives were taken first. Their share in the collection is about 3.2%.

SMILES	PfHsp90 yeast 2	S100A4 MyoIIA	rRNA inh HTS	DENV2 CPE rescue	AF4-AF9 inh	Cneo AK release
CN(C)CCCNC(=O)C[C@@H]1CC[C@@H]2[C@H](COC[C@H](O)CN2S(=O)(=O)c2ccc(Cl)cc2)O1	nt	-7	0	-6	0	-1
C[C@@H]1CN([C@@H](C)CO)C(=O)Cc2cc(NC(=O)CCCCCC(=O)Nc3ccccc3N)ccc2O[C@H]1CN(C)C(=O)Nc1ccccc1	nt	-6	0	5	-5	nt
CN(C(=O)CS(=O)(=O)c1cn(CC(=O)N2CCCCC2)c2ccccc12)c1ccccc1	-9	2	nt	64*	-1	1
Cc1ccc(-c2nc3c(Br)cc(C)cn3c2Cc2cccc(Cl)c2)cc1	nt	-11	-6	5	0	nt
COc1cccc2c(=O)n(CC(=O)Nc3ccccc3)ccc12	1	-10	12	-9	48*	1
CC1(C(=O)NS(=O)(=O)c2ccccc2Cl)CCN1C(=O)C1(c2ccc(Cl)cc2)CCC1 (configuration not stated)	nt	1	-17*	-2	0	1
COCC(=O)Nc1ccc2c(c1)[C@@H]1C[C@H](CC(=O)OC)O[C@H](CO)[C@@H]1O2	nt	1	27	28*!	-1	2
COc1ccc(S(=O)(=O)Nc2ccc3c(c2)C(=O)N([C@@H](C)CO)C[C@@H](C)[C@H](CN(C)S(=O)(=O)c2ccc(Cl)cc2)O3)cc1	nt	nt	-5	85*	nt	8
Cc1c(C(=O)N2CCN(c3ccccc3)CC2)oc2c1C(=O)CC(C)(C)C2	-78	0	-23*	6	3	4
CC1Cc2ccccc2N1C(=S)NC(=O)c1ccco1 (configuration not stated)	3	5	-27*	10	-3	nt
C[C@@H]1CCCCO[C@H](CN(C)Cc2ccc3c(c2)OCO3)[C@@H](C)CN([C@@H](C)CO)C(=O)c2cc(NS(=O)(=O)c3cccs3)ccc2O1	nt	nt	5	-3	nt	-14
CN(C)CCCNC(=O)/C(=C\c1ccc(-c2ccc(Br)cc2)o1)NC(=O)c1ccccc1	9	1	-58	5	29*	-7
CCOC(=O)c1c(C)nc(C)c(C(=O)OCC)c1-c1ccc(OC)cc1	nt	0	-38*	-3	5	1
CN(C)C(=O)c1ccc(-c2ccc(C3[C@H]4CNC[C@@H]3N4C(=O)NC3CCCC3)cc2)cc1 (some centres not stated)	nt	-2	2	72*	9	nt
C[C@@H]1CN([C@H](C)CO)C(=O)c2cc(NC(=O)CCCCCC(=O)Nc3ccccc3N)ccc2O[C@@H]1CN(C)C(=O)Nc1ccccc1	nt	nt	0	nt	nt	nt
COc1ccc2c3c(n(C)c2c1)[C@@H](CO)N(C(=O)Nc1ccc(F)cc1)CC31CCN(C)CC1	nt	82*	1	-4	-2	nt
COc1ccc2c3c(n(C)c2c1)[C@H](CO)N(CC1CCCCC1)CC31CCN(C(C)=O)CC1	nt	-9	4	6	-5	nt
C[C@@H]1CN([C@H](C)CO)S(=O)(=O)c2ccc(C#CC(C)(C)O)cc2O[C@@H]1CN(C)C(=O)C1CCCCC1	nt	0	0	20*	6	0
CCCC(=O)Nc1ccc2c(c1)C(=O)N(C)[C@H]1CC[C@H](CC(=O)Nc3cccc(F)c3)O[C@@H]1CO2	nt	4	-1	6	0	nt
CNC(=O)C[C@H]1CC[C@@H]2[C@H](COC[C@@H](O)CN2S(=O)(=O)c2ccccc2Cl)O1	nt	5	1	5	1	0
Cc1ccc(NC(=O)c2ccc(S(=O)(=O)N3CC(C)CC(C)C3)cc2)cc1S(=O)(=O)N1CCOCC1 (configuration not stated)	-29	-7	6	46*	2	1
CCCNC(=O)N1CC(=O)N2[C@H](C1)[C@H](c1ccc(-c3ccncc3)cc1)[C@@H]2CO	nt	0	-1	3	-3	nt
C[C@@H]1CCCCO[C@H](CN(C)C(=O)CCCN(C)C)[C@@H](C)CN([C@@H](C)CO)C(=O)c2cc(NC(=O)Nc3ccc4c(c3)OCO4)ccc2O1	nt	nt	2	47*	nt	2
O=C(C[C@H]1CC[C@H](NC(=O)c2ccncc2)[C@@H](CO)O1)Nc1ccc(-c2ccccc2)cc1	nt	-17	nt	5	-4	nt
Clc1ccc(Nc2nc(-c3ccncc3)cs2)cc1	-25	nt	nt	nt	nt	1
SMILES	PfHsp90 yeast 2	S100A4 MyoIIA	rRNA inh HTS	DENV2 CPE rescue	AF4-AF9 inh	Cneo AK release
Oc1c(C(Nc2cccc(C(F)(F)F)c2)c2cccnc2)ccc2cccnc12 (configuration not stated)	11	nt	nt	nt	nt	nt
C[C@H](CO)N1C[C@H](C)[C@H](CN(C)S(=O)(=O)c2cccs2)Oc2ccc(NS(=O)(=O)c3ccc(F)cc3)cc2CC1=O	nt	-4	2	-12	3	-1
C[C@H]1CN([C@@H](C)CO)C(=O)Cc2cc(NC(=O)Nc3cccc4ccccc34)ccc2O[C@@H]1CN(C)Cc1ccc(C(=O)Nc2ccccc2N)cc1	nt	-11	0	38*	-4	nt
C[C@@H]1CN([C@@H](C)CO)C(=O)c2cc(NC(=O)Nc3ccc(F)cc3)ccc2O[C@@H](C)CCCCO[C@H]1CN(C)Cc1ccc2c(c1)OCO2	nt	-3	-4	22*	11	4
O=C(COc1ccccc1Cl)Nc1cccc(S(=O)(=O)N2CCCC2)c1	-30	-9	-34*	5	1	-1
C=CCN(CC=C)C(=O)COn1nnc2ccc(S(=O)(=O)N3CCOCC3)cc21	-106	-17	7	?	2	0
COc1ccc(C(=O)N2C[C@@H]3[C@H](c4ccccc42)[C@@H](CO)N3Cc2ccccc2)cc1	nt	-4	-6	-4	0	-9
COc1cccc(C(=O)Nc2ccc3c(c2)C(=O)N(C)[C@H]2CC[C@H](CC(=O)NCC(F)(F)F)O[C@@H]2CO3)c1	nt	10	-2	1	-1	51
Cc1cc(N2C(=O)C(O)=C(C(=O)c3ccco3)C2c2cccc(Cl)c2)no1 (configuration not stated)	9	-2	-32*	-2	-1	0
CO[C@@H]1CN(C)C(=O)c2ccc(NC(=O)C3CC3)cc2OC[C@H](C)N(Cc2ccccc2)C[C@H]1C	nt	0	-7	-6	-3	-6
Cc1noc(C)c1S(=O)(=O)Nc1ccc2c(c1)C(=O)N([C@@H](C)CO)C[C@@H](C)[C@H](CN(C)C(=O)Nc1ccccc1)OCCCC[C@@H](C)O2	nt	10	-3	97*	3	-9
COc1ccc2c(c1)[C@H]1[C@H](CO2)[C@H](c2ccccc2)[C@]2(C)C(=O)Nc3ccc(Br)cc3C(=O)N12	+	-2	4	2	1	-9
O=C(O)c1ccc(S(=O)(=O)c2ccc3c(c2)C(=O)N(c2ccc(O)cc2)C3=O)cc1	3	-26	-36*	1	-52	nt
COc1ccc(-c2ccc(C3[C@@H]4CN(S(=O)(=O)c5ccccc5C)C[C@H]3N4)cc2)cc1 (some centres not stated)	nt	nt	-10	31*!	nt	nt
CCCN(C)C[C@@H]1OCCCC[C@@H](C)Oc2ccc(NC(=O)CCCCCC(=O)Nc3ccccc3N)cc2C(=O)N([C@H](C)CO)C[C@@H]1C	nt	-6	1	19	2	nt
CCOc1ccccc1NC(=O)NNC(=O)c1ccc2ccccc2c1	3	0	0	?	-11	1
CCCC(C(=O)c1ccccc1)n1cncn1 (configuration not stated)	-25	nt	nt	nt	nt	1

Bioassay records deposited in PubChem by Broad Institute.
